Source: ChEMBL document CHEMBL1145118, “Metabolites of febrifugine and its synthetic analogue by mouse liver S9 and their antimalarial activity against Plasmodium malaria parasite” (J Med Chem, 2003)
Each block holds one compound with its values, some of them ahead of it.

Experiments:
[1] = Selectivity ratio between cytotoxicity to antimalarial activity was determined; assay type: functional
Plasmodium berghei [2] = test: (§1) In vivo effective dose for antimalarial activity by intraperitoneal dose; assay type: functional; details: ip
Outline: (§2)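 Mice infected with P. berghei were dosed intraperitoneally or orally, in groups of five, once daily on days 0–3. Compounds were given at various concentrations in distilled water or olive oil. Parasitemia was measured on day 4, the day after the last dose. ED50 and ED90 were derived by a previously reported protocol.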

Plasmodium berghei [3] = test: as §1; assay type: functional; details: ip; remark: listed apart in the source
Outline: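 P. berghei-infected mice, five per group. Test agents were prepared at various concentrations in distilled water or olive oil and given intraperitoneally once daily on days 0–3. Parasitemia was measured on day 4, the day after the last dose, and effective doses were derived by a previously reported protocol.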

Plasmodium berghei [4] = test: In vivo antimalarial activity at >100mg/kg intraperitoneal dose; assay type: functional
Plasmodium falciparum = test: In vitro antimalarial activity against Plasmodium falciparum FCR3; assay type: functional, organism-based
FM3A = test: Cytotoxicity against FM3A mouse mammary cells; assay type: functional, cell-based
Plasmodium berghei [5] = test: In vivo effective dose for antimalarial activity by peroral dose; assay type: functional; details: po; outline: as §2

Structure (SMILES): O=C(C[C@@H]1NCCC[C@H]1O)Cn1cnc2ccccc2c1=O (single isomer, unassigned) [FEBRIFUGINE]
Ratio [1]: 243 | ED90 (Plasmodium berghei [2]): 1.5 mg/kg | ED50 (Plasmodium berghei [3]): 0.3 mg/kg

Structure (SMILES): O=c1c2ccccc2ncn1CC1(O)C[C@@H]2NCCC[C@@H]2O1 (stereo not given in full) [ISOFEBRIFUGINE]
Ratio [1]: 53 | ED50 (Plasmodium berghei [3]): 79 mg/kg | Inhibition (Plasmodium berghei [4]): 70%

Structure (SMILES): CC1(C)[C@@H](n2cnc3ccccc3c2=O)C(=O)C[C@@H]2[C@@H](O)CCCN21
Ratio [1]: 238 | ED90 (Plasmodium berghei [2]): 6.6 mg/kg | ED50 (Plasmodium berghei [3]): 2.5 mg/kg

EC50 (Plasmodium falciparum): 22 nM
Structure (SMILES): O=C(C[C@H]1NCC[C@H](O)[C@@H]1O)Cn1cnc2ccccc2c1=O
Ratio [1]: 1636 | ED90 (Plasmodium berghei [2]): 8.3 mg/kg | ED50 (Plasmodium berghei [3]): 2.4 mg/kg | EC50 (FM3A): 36000 nM | ED50 (Plasmodium berghei [5]): 8 mg/kg | ED90 (Plasmodium berghei [5]): 23 mg/kg

Structure (SMILES): O=c1c2ccccc2ncn1CC1(O)C[C@@H]2NCC[C@H](O)[C@@H]2O1 (stereo not given in full)
Ratio [1]: 167 | EC50 (Plasmodium falciparum): 150 nM | EC50 (FM3A): 250 nM

EC50 (Plasmodium falciparum): 2.2 nM
Structure (SMILES): O=C(C[C@H]1NCCC[C@@H]1O)Cn1cnc2ccc(O)cc2c1=O
Ratio [1]: 123 | ED90 (Plasmodium berghei [2]): 5.2 mg/kg | ED50 (Plasmodium berghei [3]): 0.6 mg/kg | EC50 (FM3A): 270 nM | ED50 (Plasmodium berghei [5]): 15 mg/kg | ED90 (Plasmodium berghei [5]): 27 mg/kg

Structure (SMILES): CCN(CC)CCCC(C)Nc1ccnc2cc(Cl)ccc12 (stereo not given) [CHLOROQUINE]
ED90 (Plasmodium berghei [2]): 13 mg/kg | ED50 (Plasmodium berghei [3]): 5.4 mg/kg | ED50 (Plasmodium berghei [5]): 32 mg/kg | ED90 (Plasmodium berghei [5]): 89 mg/kg

EC50 (Plasmodium falciparum): > 52000 nM
Structure (SMILES): O=C(C[C@H]1NC(=O)CC[C@@H]1O)Cn1cnc2ccccc2c1=O
EC50 (FM3A): > 52000 nM

EC50 (Plasmodium falciparum): 6600 nM
Structure (SMILES): O=C(C[C@H]1NCCC[C@@H]1O)Cn1c(=O)[nH]c2ccccc2c1=O
Ratio [1]: >13 | EC50 (FM3A): > 85000 nM

Structure (SMILES): C[C@@H]1CC[C@H]2[C@@H](C)C(=O)O[C@@H]3O[C@@]4(C)CC[C@@H]1[C@]32OO4 [ARTEMISININ]
Ratio [1]: 1000 | ED90 (Plasmodium berghei [2]): 3.3 mg/kg | ED50 (Plasmodium berghei [3]): 2 mg/kg | ED50 (Plasmodium berghei [5]): 3 mg/kg | ED90 (Plasmodium berghei [5]): 8 mg/kg

Structure (SMILES): O=c1c2cc(O)ccc2ncn1CC1(O)C[C@@H]2NCCC[C@@H]2O1 (stereo not given in full)
Ratio [1]: 10741 | ED90 (Plasmodium berghei [2]): 37 mg/kg | ED50 (Plasmodium berghei [3]): 6 mg/kg | EC50 (Plasmodium falciparum): 0.27 nM | EC50 (FM3A): 29000 nM
